Drawing on ChEMBL document CHEMBL1126298, “New triazine derivatives as potent modulators of multidrug resistance” (1992), this text covers Viability, Fold reversion and Increase for 14 compounds.

In experiment [1] the test system is DC3F/AD. The experiment is described as follows: Percent of cell viability remaining after incubating the cells with the modulator alone a concentration of 5 uM. Type of experiment: functional, Cricetulus griseus. Summed up:
(§1)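 Cells were grown with modulator alone for 4 days under the same conditions as the chemosensitivity assay, and read by MTT. Viability = (absorbance with modulator/absorbance of control cells) × 100. "tox" marks viability below 25%.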

Experiment [2] relates to DC3F/AD. Description: In vitro activity in DC-3F/AD cell line(Ratio of IC50(actinomycin D alone) / IC50(actinomycin D + modulator) at a concentration of 5 uM.
Experiment [3] concerns DC3F/AD. Description: In vitro activity in DC-3F/AD cell line Ratio of IC50(actinomycin D alone) / IC50(actinomycin D + modulator) at a concentration of 10 uM.
In experiment [4] the test system is DC3F/AD. Description: Percent of cell viability remaining after incubating with a 10 uM concentration. It counts as functional, Cricetulus griseus. The essentials:
as §1

The test system of experiment [5] is DC3F/AD. The experiment is described as follows: Increase in adriamycin uptake in modulator-treated cells relative to untreated cells at a concentration of 10 uM. Type of experiment: functional, Cricetulus griseus. Summed up:
(§2)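 DC-3F/AD or KB-A1 cells (5 × 10⁶/mL) were incubated at 37 °C for 5 h with 50 μM adriamycin plus modulator (2.5–10 μM range). ADR fluorescence of 10 000 cells was read by flow cytometry at 4 °C with 488 nm argon-laser excitation. The value is the increase in mean fluorescence of treated cells over untreated cells.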

In experiment [6] the test system is DC3F/AD. The experiment is described as follows: Increase in adriamycin uptake in modulator-treated cells relative to untreated cells at a concentration of 5 uM. It counts as functional, Cricetulus griseus. Summed up:
as §2

Molecules are shown by their SMILES.

In turn, `C=CCNc1nc(NCC=C)nc(N2CCN(CCCC(c3ccc(F)cc3)c3ccc(F)cc3)CC2)n1` returned a Viability with DC3F/AD [1] of 50%. Moreover, the results for the Fold reversion in the experiment on DC3F/AD [2] and with DC3F/AD [3] were 171 and under 25, respectively.

With `C=CCNc1nc(NCC=C)nc(N2CCC(NCC3c4ccccc4CS(=O)(=O)c4ccccc43)CC2)n1` (stereo not given), the values for the Viability in the experiment on DC3F/AD [1] and in the experiment on DC3F/AD [4] were 90% and 94%, respectively. Further, the Fold reversion came out at 27 with DC3F/AD [2] and 2536 in the experiment with DC3F/AD [3].

Turning to `C=CCNc1cc(N2CCC(NCC(c3ccccc3)c3ccccc3)CC2)nc(NCC=C)n1`, the Increase turned out to be 16.3 in the experiment on DC3F/AD [5] and 15.1 in the experiment with DC3F/AD [6]. This compound also had a Viability in the experiment with DC3F/AD [1] of 67%. The Fold reversion in the experiment with DC3F/AD [2] was 472; in the experiment on DC3F/AD [3] it was under 25.

`C=CCNc1nc(NCC=C)nc(N2CCC(NCC(c3ccccc3)(c3ccccc3)c3ccccc3)CC2)n1`: in the experiment with DC3F/AD [1], the Viability came out at 59%. For the same compound, the values for the Fold reversion in the experiment on DC3F/AD [2] and in the experiment on DC3F/AD [3] were 57 and under 25, respectively.

As for `C/C=C/CNc1nc(NC/C=C/C)nc(N2CCC(NC(c3ccc(F)cc3)c3ccc(F)cc3)CC2)n1.Cl.Cl`, the Viability was 82% in the experiment with DC3F/AD [1] and 43% with DC3F/AD [4]. In addition, the Fold reversion in the experiment with DC3F/AD [2] was determined as 146; in the experiment with DC3F/AD [3] it was 339.

Compound `C=CCNc1cc(N2CCC(NC(c3ccc(F)cc3)c3ccc(F)cc3)CC2)nc(NCC=C)n1.Cl.Cl` came in with a Viability in the experiment on DC3F/AD [1] of 49%. In addition, the Fold reversion is on record as 1174 with DC3F/AD [2] and under 25 in the experiment with DC3F/AD [3].

As to `C=CCNc1nc(NCCC)nc(N2CCC(NC(c3ccc(F)cc3)c3ccc(F)cc3)CC2)n1.Cl.Cl`, the Increase in the experiment on DC3F/AD [5] came to 25.5; with DC3F/AD [6], 19.8. Besides, the Viability in the experiment on DC3F/AD [4] came out at 47%. For the same compound, the Fold reversion with DC3F/AD [3] was 2220.

Take `C=CCNc1nc(NCC=C)nc(N2CCC(NC(c3ccccc3)c3ccc(F)cc3)CC2)n1.Cl` (stereo not given): the Increase in the experiment with DC3F/AD [5] was determined as 19.4; in the experiment on DC3F/AD [6] it was 10.5. Also, the results for the Viability in the experiment on DC3F/AD [1] and in the experiment with DC3F/AD [4] were 72% and 54%, respectively. The Fold reversion with DC3F/AD [2] is reported as 732; with DC3F/AD [3], 1796.

Consider `C=CCNc1nc(NCCC)nc(N2CCC(NCCC(c3ccccc3)c3ccccc3)CC2)n1`, for which the results for the Increase in the experiment with DC3F/AD [5] and in the experiment with DC3F/AD [6] were 27.2 and 17.9, respectively. Besides, the Fold reversion with DC3F/AD [2] and with DC3F/AD [3] was under 25 throughout.

The compound `C=CCNc1nc(NCC=C)nc(N2CCC(SC(c3ccccc3)c3ccccc3)CC2)n1` yielded an Increase in the experiment on DC3F/AD [5] of 28.3. Further, the Viability in the experiment with DC3F/AD [1] turned out to be 90%; in the experiment on DC3F/AD [4], 76%. In addition, the values for the Fold reversion in the experiment on DC3F/AD [2] and with DC3F/AD [3] were 380 and 1202, respectively.

Turning to `C=CCNc1nc(NCC=C)nc(N2CCN(C(c3ccc(Cl)cc3)c3ccc(Cl)cc3)CC2)n1.CS(=O)(=O)O`, the Viability was 81% in the experiment with DC3F/AD [1] and 67% with DC3F/AD [4]. Besides, the Fold reversion in the experiment on DC3F/AD [2] is 42; in the experiment with DC3F/AD [3], 99.

For `C=CCNc1nc(NCC=C)nc(N2CCC(N(CC=C)C(c3ccc(F)cc3)c3ccc(F)cc3)CC2)n1`, the Increase is given as 33.9 in the experiment with DC3F/AD [5] and 22.1 with DC3F/AD [6]. In addition, the Viability with DC3F/AD [4] was 49%. The Fold reversion with DC3F/AD [3] is reported as 627.

As for `C=CCNc1nc(NCC=C)nc(NN2CCN(C(c3ccc(F)cc3)c3ccc(F)cc3)CC2)n1`, the Increase with DC3F/AD [5] was found to be 20.7; in the experiment on DC3F/AD [6] it was 18.3. Moreover, the Viability with DC3F/AD [1] was found to be 82%; in the experiment on DC3F/AD [4] it was 78%. Moreover, the Fold reversion with DC3F/AD [2] is recorded as 1932; in the experiment with DC3F/AD [3] it was 5344.

As to `C=CCNc1nc(NCC=C)nc(N2CCC(NCCC(c3ccccc3)c3ccccc3)CC2)n1`, the Increase is recorded as 29.8 in the experiment with DC3F/AD [5] and 21.5 in the experiment on DC3F/AD [6]. In addition, in the experiment with DC3F/AD [1], the Viability came out at 50%. Also, the Fold reversion in the experiment on DC3F/AD [2] is reported as 220; in the experiment with DC3F/AD [3] it was under 25.
